Source: ChEMBL document CHEMBL4014308, “Amphiphilic Tobramycin-Lysine Conjugates Sensitize Multidrug Resistant Gram-Negative Bacteria to Rifampicin and Minocycline” (J Med Chem, 2017)
Calls of active or inactive are those of the source. No cut-off for these calls is given here.

How the values were obtained:
Type in all cases: functional
Enterococcus faecium = assay: Antibacterial activity against Enterococcus faecium ATCC 27270 after 18 hrs by microtiter dilution assay; conditions: ATCC 27270, 18 h
Summary of the method: (§1)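 Broth microdilution per CLSI. Overnight culture adjusted to 0.5 McFarland in saline, diluted 1:50 in Mueller-Hinton broth, and added to an equal volume of 2-fold serial compound dilutions in MHB. Incubated 18 h at 37 °C. MIC taken as the lowest concentration with no visible growth.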

[1] = test system: Staphylococcus epidermidis; assay: Antibacterial activity against methicillin-susceptible Staphylococcus epidermidis isolate CANWARD-2008 81388 after 18 hrs by microtiter dilution assay; conditions: isolate CANWARD-2008 81388, 18 h
Summary of the method: (§2)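 Broth microdilution following CLSI guidelines. An overnight culture was adjusted to 0.5 McFarland in saline, then diluted 1:50 in Mueller-Hinton broth. This inoculum was added in equal volume to 2-fold serial dilutions of agent in MHB and incubated 18 h at 37 °C. MIC was the lowest concentration with no visible growth.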

Pseudomonas aeruginosa [2] = assay: Induction of cytoplasmic membrane depolarization in Pseudomonas aeruginosa PAO1 up to 1200 secs by diSC3-5 staining based fluorescence assay
Summary of the method: (§3)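 Mid-log PAO1 washed in 5 mM HEPES pH 7.4 with 20 mM glucose and resuspended to OD600 0.05. Cells were loaded with 0.2 mM EDTA and 0.4 µM diSC3-5 for 2 h at 37 °C in the dark, then equilibrated with 100 mM KCl for 30 min. Agent was added and fluorescence followed at 622/670 nm; agents tested at 32 µg/mL.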

Pseudomonas aeruginosa [3] = assay: Synergistic antibacterial activity against Pseudomonas aeruginosa PAO1 after 18 hrs in presence of rifampicin by checkerboard assay
Summary of the method: (§4)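 Checkerboard in MHB: antibiotic diluted along one axis and adjuvant along the other (10 × 7 matrix). Inoculum was a 1:50 dilution in MHB of a 0.5 McFarland saline suspension; incubated 18 h at 37 °C. Each FIC = concentration in the no-growth well divided by the MIC alone; FIC index = sum of both FICs. ≤0.5 synergy, 0.5–4 no interaction, ≥4 antagonism.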

Staphylococcus aureus [4] = assay: Antibacterial activity against Staphylococcus aureus ATCC 29213 after 18 hrs by microtiter dilution assay; conditions: ATCC 29213, 18 h; summary of the method: as §2
Pseudomonas aeruginosa [5] = assay: Antibacterial activity against gentamicin/tobramycin-resistant Pseudomonas aeruginosa isolate CANWARD-2011 96846 after 18 hrs by microtiter dilution assay; conditions: isolate CANWARD-2011 96846, 18 h; summary of the method: as §2
Pseudomonas aeruginosa [6] = assay: Synergistic antibacterial activity against Pseudomonas aeruginosa PAO1 after 18 hrs in presence of minocycline by checkerboard assay; summary of the method: as §4
Pseudomonas aeruginosa [7] = assay: Antibacterial activity against Pseudomonas aeruginosa ATCC 27853 after 18 hrs by microtiter dilution assay; conditions: ATCC 27853, 18 h; summary of the method: as §1
[8] = test system: Stenotrophomonas maltophilia; assay: Antibacterial activity against Stenotrophomonas maltophilia isolate CAN-ICU 62584 after 18 hrs by microtiter dilution assay; conditions: isolate CAN-ICU 62584, 18 h; summary of the method: as §1
[9] = test system: Staphylococcus epidermidis; assay: Antibacterial activity against methicillin-resistant Staphylococcus epidermidis isolate CAN-ICU 61589 after 18 hrs by microtiter dilution assay; conditions: isolate CAN-ICU 61589, 18 h; summary of the method: as §2
Escherichia coli [10] = assay: Antibacterial activity against amikacin-resistant Escherichia coli isolate CAN-ICU 63074 after 18 hrs by microtiter dilution assay; conditions: isolate CAN-ICU 63074, 18 h; summary of the method: as §2
Pseudomonas aeruginosa [11] = assay: Antibacterial activity against multidrug/extremely drug-resistant/colistin-susceptible Pseudomonas aeruginosa isolate 101885 after 18 hrs by microtiter dilution assay; summary of the method: as §2
Acinetobacter baumannii = assay: Antibacterial activity against Acinetobacter baumannii isolate CAN-ICU 63169 after 18 hrs by microtiter dilution assay; conditions: isolate CAN-ICU 63169, 18 h; summary of the method: as §1
Pseudomonas aeruginosa [12] = assay: Antibacterial activity against gentamicin-resistant Pseudomonas aeruginosa isolate CAN-ICU 62308 after 18 hrs by microtiter dilution assay; conditions: isolate CAN-ICU 62308, 18 h; summary of the method: as §2
Pseudomonas aeruginosa [13] = assay: Induction of outer membrane permeabilization in Pseudomonas aeruginosa PAO1 at 32 ug/ml after 30 mins by CFDASE staining based fluorescence assay
Summary of the method: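 Log-phase PAO1 washed in PBS, brought to OD600 0.5 and loaded with 100 µM CFDASE for 30 min at 37 °C, then washed. Cells were exposed to agent for 30 min at 37 °C and supernatant fluorescence read at 488/520 nm. Untreated cells were subtracted; 1% Triton X-100 served as positive control.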

Enterococcus faecalis = assay: Antibacterial activity against Enterococcus faecalis ATCC 29212 after 18 hrs by microtiter dilution assay; conditions: ATCC 29212, 18 h; summary of the method: as §1
Pseudomonas aeruginosa [14] = assay: Antibacterial activity against multidrug/extremely drug-resistant/colistin-resistant Pseudomonas aeruginosa isolate 91433 after 18 hrs by microtiter dilution assay; summary of the method: as §2
Pseudomonas aeruginosa [15] = assay: Antibacterial activity against multidrug/extremely drug-resistant/colistin-susceptible Pseudomonas aeruginosa isolate 100036 after 18 hrs by microtiter dilution assay; summary of the method: as §2
Streptococcus pneumoniae = assay: Antibacterial activity against Streptococcus pneumoniae ATCC 49619 after 18 hrs by microtiter dilution assay; conditions: ATCC 49619, 18 h; summary of the method: as §1
Staphylococcus aureus [16] = assay: Antibacterial activity against methicillin resistant Staphylococcus aureus ATCC 33592 after 18 hrs by microtiter dilution assay; conditions: ATCC 33592, 18 h; summary of the method: as §2
Pseudomonas aeruginosa [17] = assay: Antibacterial activity against multidrug/extremely drug-resistant/colistin-susceptible Pseudomonas aeruginosa isolate P262-101856 after 18 hrs by microtiter dilution assay; summary of the method: as §2
Pseudomonas aeruginosa [18] = assay: Disruption of proton motive force in Pseudomonas aeruginosa PAO1 cytoplasmic membrane assessed as repression of bacterial swimming motility after 20 hrs
Summary of the method: (§5)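 Swim plates of 0.3% agar with tryptone 5 g/L and NaCl 2.5 g/L, agent mixed into the medium and plates dried 2 h. PAO1 at 1.0 McFarland in 0.85% saline was point-inoculated at the center, and plates incubated 20 h at 37 °C before swim diameter was imaged.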

Escherichia coli [19] = assay: Antibacterial activity against Escherichia coli ATCC 25922 after 18 hrs by microtiter dilution assay; conditions: ATCC 25922, 18 h; summary of the method: as §2
Klebsiella pneumoniae = assay: Antibacterial activity against Klebsiella pneumoniae ATCC 13883 after 18 hrs by microtiter dilution assay; conditions: ATCC 13883, 18 h; summary of the method: as §1
Pseudomonas aeruginosa [20] = assay: Antibacterial activity against multidrug/extremely drug-resistant/colistin-susceptible Pseudomonas aeruginosa isolate P264-104354 after 18 hrs by microtiter dilution assay; summary of the method: as §2
Escherichia coli [21] = assay: Antibacterial activity against gentamicin/tobramycin/ciprofloxacin-resistant Escherichia coli isolate CANWARD-2011 97615 harboring AAC3-2A after 18 hrs by microtiter dilution assay; conditions: isolate CANWARD-2011 97615, 18 h; summary of the method: as §2
Pseudomonas aeruginosa [22] = assay: Antibacterial activity against Pseudomonas aeruginosa PAO1 after 18 hrs by microtiter dilution assay; summary of the method: as §2
Pseudomonas aeruginosa [23] = assay: Antibacterial activity against multidrug/extremely drug-resistant/colistin-resistant Pseudomonas aeruginosa isolate 101243 after 18 hrs by microtiter dilution assay; summary of the method: as §2
Escherichia coli [24] = assay: Antibacterial activity against gentamicin-resistant Escherichia coli isolate CAN-ICU 61714 after 18 hrs by microtiter dilution assay; conditions: isolate CAN-ICU 61714, 18 h; summary of the method: as §2
Pseudomonas aeruginosa [25] = assay: Antibacterial activity against multidrug/extremely drug-resistant/colistin-susceptible Pseudomonas aeruginosa isolate P259-96918 after 18 hrs by microtiter dilution assay; summary of the method: as §2
Pseudomonas aeruginosa [26] = assay: Induction of cytoplasmic membrane depolarization in Pseudomonas aeruginosa PAO1 up to 300 secs by diSC3-5 staining based fluorescence assay; summary of the method: as §3
Pseudomonas aeruginosa [27] = assay: Potentiation of novobiocin-induced antibacterial activity against Pseudomonas aeruginosa PAO1 at 4 ug/ml after 18 hrs by checkerboard assay
Pseudomonas aeruginosa [28] = assay: Antibacterial activity against Pseudomonas aeruginosa PAO1 assessed as ratio of MIC after 25 serial passages to MIC before 25 serial passages by microtiter dilution assay
Summary of the method: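 Sequential passaging of wild-type PAO1 with single drugs or drug combinations. MIC was tested in MHB for 18 h. Cells from the well at half the MIC were adjusted to 0.5 McFarland in saline, diluted 1:50 in fresh MHB and used for the next MIC test. This was repeated for 25 passages, and the fold change in MIC was plotted against passage number.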

Pseudomonas aeruginosa [29] = assay: Disruption of proton motive force in Pseudomonas aeruginosa PAO1 cytoplasmic membrane assessed as repression of bacterial swimming motility at sub-MIC after 20 hrs; summary of the method: as §5
Pseudomonas aeruginosa [30] = assay: Potentiation of rifampicin-induced antibacterial activity against Pseudomonas aeruginosa PAO1 at 4 ug/ml after 18 hrs by checkerboard assay
Summary of the method: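 Checkerboard in MHB with a 10 × 7 matrix: antibiotic serially diluted along one axis, adjuvant along the other. Inoculum was a 1:50 dilution of a 0.5 McFarland suspension, incubated 18 h at 37 °C and read on a plate reader. Each FIC is the concentration in a no-growth well divided by the MIC alone; FIC index is their sum, with ≤0.5 taken as synergy.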

For `CCCCCCCCCCCCN(Cc1c2ccccc2c(Cl)c2ccccc12)C(=O)[C@@H](N)CCCCN.O=C(O)C(F)(F)F.O=C(O)C(F)(F)F`, the MIC (Enterococcus faecium) was 8 µg/mL, the MIC [1] was 8 µg/mL and the Activity (Pseudomonas aeruginosa [2]) was “Dose-dependent effect”. The Activity (Pseudomonas aeruginosa [3]) was “inactive”, the MIC (Staphylococcus aureus [4]) was 32 µg/mL and the MIC (Pseudomonas aeruginosa [5]) was > 128 µg/mL. For the same compound, the Activity (Pseudomonas aeruginosa [6]) was “inactive”, the MIC (Pseudomonas aeruginosa [7]) was > 128 µg/mL and the MIC [8] was > 128 µg/mL. The MIC [9] was 8 µg/mL, the MIC (Escherichia coli [10]) was 64 µg/mL and the MIC (Pseudomonas aeruginosa [11]; isolate 101885, 18 h) was 128 µg/mL. For the same compound, the MIC (Acinetobacter baumannii) was 128 µg/mL, the MIC (Pseudomonas aeruginosa [12]) was 128 µg/mL and the Activity (Pseudomonas aeruginosa [13]) was “inactive”. For the same compound, the MIC (Enterococcus faecalis) was 32 µg/mL, the MIC (Pseudomonas aeruginosa [14]; isolate 91433, 18 h) was 256 µg/mL and the MIC (Pseudomonas aeruginosa [15]; isolate 100036, 18 h) was 256 µg/mL. It also gave an MIC (Streptococcus pneumoniae) of 32 µg/mL, an MIC (Staphylococcus aureus [16]) of 64 µg/mL and an MIC (Pseudomonas aeruginosa [17]; isolate P262-101856, 18 h) of 128 µg/mL. For the same compound, the Activity (Pseudomonas aeruginosa [18]) was “Dose-dependent effect”, the MIC (Escherichia coli [19]) was 64 µg/mL and the MIC (Klebsiella pneumoniae) was > 128 µg/mL. For the same compound, the MIC (Pseudomonas aeruginosa [20]; isolate P264-104354, 18 h) was 128 µg/mL, the MIC (Escherichia coli [21]) was 64 µg/mL and the MIC (Pseudomonas aeruginosa [22]; PAO1, 18 h) was 256 µg/mL. For the same compound, the MIC (Pseudomonas aeruginosa [23]; isolate 101243, 18 h) was 64 µg/mL, the MIC (Escherichia coli [24]) was 128 µg/mL and the MIC (Pseudomonas aeruginosa [25]; isolate P259-96918, 18 h) was 64 µg/mL.

With COLISTIN the Activity (Pseudomonas aeruginosa [26]) was “Dose-dependent effect”, the Activity (Pseudomonas aeruginosa [27]) was “Active” and the Ratio (Pseudomonas aeruginosa [28]) was 1024. The MIC (Pseudomonas aeruginosa [11]) was 0.5 µg/mL, the Activity (Pseudomonas aeruginosa [13]) was “Active” and the MIC (Pseudomonas aeruginosa [14]) was 4 µg/mL. The MIC (Pseudomonas aeruginosa [15]) was 2 µg/mL, the Activity (Pseudomonas aeruginosa [29]) was “Active” and the MIC (Pseudomonas aeruginosa [17]) was 2 µg/mL. For the same compound, the Activity (Pseudomonas aeruginosa [30]) was “Active”, the MIC (Pseudomonas aeruginosa [20]) was 4 µg/mL and the MIC (Pseudomonas aeruginosa [22]) was 1 µg/mL. For the same compound, the MIC (Pseudomonas aeruginosa [23]) was > 1020 µg/mL and the MIC (Pseudomonas aeruginosa [25]) was 0.5 µg/mL.
